Published values pooled from the literature.
Each line is one published result; the experiments were not run side by side.
Target: Activin receptor type-1 (ACVR1, Homo sapiens, UniProt Q04771)
One construct used (Q04771 21-509): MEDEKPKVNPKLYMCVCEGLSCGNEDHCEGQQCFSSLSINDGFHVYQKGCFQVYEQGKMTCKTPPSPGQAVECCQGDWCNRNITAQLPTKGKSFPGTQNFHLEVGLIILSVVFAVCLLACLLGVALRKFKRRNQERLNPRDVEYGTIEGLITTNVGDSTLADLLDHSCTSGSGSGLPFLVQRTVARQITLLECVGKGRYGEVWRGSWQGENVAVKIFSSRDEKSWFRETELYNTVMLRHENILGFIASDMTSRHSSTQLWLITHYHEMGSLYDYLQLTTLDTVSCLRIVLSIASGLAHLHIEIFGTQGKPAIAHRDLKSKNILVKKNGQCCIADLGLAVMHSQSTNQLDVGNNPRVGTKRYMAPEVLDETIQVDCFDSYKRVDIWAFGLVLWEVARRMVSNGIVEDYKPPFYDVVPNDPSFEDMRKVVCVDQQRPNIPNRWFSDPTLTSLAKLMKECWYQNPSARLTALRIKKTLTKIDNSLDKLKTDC

CNC(=O)[C@@H]1CC[C@@H](n2c(-c3ccc4cnccc4c3)nc3ccc(C(=O)NCc4cccc(C(N)=O)c4)cc32)C1 — remaining binding (binding; competition with immobilised ligand; 1 µM): 46%
COc1ccnn2ncc(-c3ccnc(N(C)C)n3)c12 — remaining binding (binding; 1 µM): 80%
Cc1nc(N2CC[C@@H](O)C2)ncc1-c1cc(C(F)(F)F)cc2[nH]ncc12 — remaining binding (cell-free assay; competition with immobilised ligand; 1 µM): 80%
C=CC(=O)N1CCC(C(=O)NCC(=O)N2CCN(c3nc(-c4cnc(N)nc4C(F)F)nc(N4CCOCC4)n3)CC2)CC1 — remaining binding (binding; competition with immobilised ligand; 1 µM): 100%
O=C(c1ccc(Nc2ncc(Cl)c(-c3ccc(Cl)s3)n2)cc1)N1CCC(N2CCCC2)CC1 — remaining binding (binding; competition with immobilised ligand; 1 µM): 41%
COc1ccc2c(c1)O[C@@H](c1ccc(OC)c(OC)c1)C[C@H]2NC(=O)C1(c2ccc3c(c2)OC(F)(F)O3)CC1 — remaining binding (cell-free assay; competition with immobilised ligand; 1 µM): 100%
O=C(c1ccc(Nc2nccc(-c3cc4ccccc4s3)n2)cc1)N1CCC(N2CCCC2)CC1 — remaining binding (binding; competition with immobilised ligand; 1 µM): 26%
C[C@H]1CCN(c2nccc(-c3cnn4ncccc34)n2)C1 — remaining binding (binding; 1 µM): 100%
C[C@@H](c1ccc(-n2cnc3c(N)ncnc32)cc1)N1CCc2nn(C)c(Cc3ccccc3)c2C1=O — remaining binding (binding; competition with immobilised ligand; 0.1 µM): 85%
Cc1cnn2ncc(-c3ccnc(N(C)C)n3)c2c1 — remaining binding (binding; 1 µM): 100%
O=C(NCCCC1CCCCC1)c1ccc(CNC(=O)c2cnn(-c3ccccc3)c2C(F)(F)F)cc1 — remaining binding (cell-free assay; competition with immobilised ligand; 0.1 µM): 100%
O=C(NCC1CCOCC1)c1n[nH]cc1NC(=O)c1c(F)cccc1F — remaining binding (binding; competition with immobilised ligand; 1 µM): 96%
O=C1CCc2cc(Nc3cc(OC4CCOCC4)c([N+](=O)[O-])cc3Cl)ccc2N1 — remaining binding (cell-free assay; competition with immobilised ligand; 1 µM): 100%
CN(CCCC(F)(F)F)c1nccc(-c2cnn3ncccc23)n1 — remaining binding (binding; 1 µM): 77%
COc1cnc(Nc2cccc(S(N)(=O)=O)c2)nc1N1CCN(c2ccccc2)C(=O)C1 — remaining binding (binding; competition with immobilised ligand; 1 µM): 100%
O=C(c1ccc(Nc2ncc(Cl)c(-c3cc4ccccc4s3)n2)cc1)N1CCC(N2CCCC2)CC1 — remaining binding (binding; competition with immobilised ligand; 1 µM): 69%
CSc1cccnc1N1CCN(Cc2nc3ccccc3[nH]2)CC1 — remaining binding (cell-free assay; competition with immobilised ligand; 1 µM): 100%
F[C@@H]1CCN(c2nccc(-c3cnn4ncccc34)n2)C1 — remaining binding (binding; 1 µM): 80%
C[C@H](c1cccc(C#N)c1)n1cc(Cl)cc(C(N)=O)c1=N — remaining binding (cell-free assay; competition with immobilised ligand; 1 µM): 88%
Nc1ncc2c(n1)-c1c([nH]c3ccc(C#CC4CC4)cc13)CCCC2 — remaining binding (binding; competition with immobilised ligand; 1 µM): 100%
CN(c1nccc(-c2cnn3ncccc23)n1)C1CC1 — remaining binding (binding; 1 µM): 93%
